The target of assay [1] is T1, Dihydrofolate reductase (Rattus norvegicus, UniProt Q920D2).
T1 sequence (Q920D2 whole entry): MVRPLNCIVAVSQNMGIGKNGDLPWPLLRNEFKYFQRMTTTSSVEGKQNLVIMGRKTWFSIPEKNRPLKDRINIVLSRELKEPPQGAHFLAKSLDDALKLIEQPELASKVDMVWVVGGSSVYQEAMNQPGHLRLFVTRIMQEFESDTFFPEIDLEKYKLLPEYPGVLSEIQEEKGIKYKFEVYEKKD
The experiment in a line: Inhibition of rat liver Dihydrofolate reductase. The conditions noted are these: read-out: I50.

For assay [2], the target named is T2, Dihydrofolate reductase (Rattus norvegicus) (UniProt Q920D2).
T2 sequence (whole entry): T1 sequence (Q920D2 whole entry)
The experiment in a line: Percent inhibition of compound against Dihydrofolate Reductase(DHFR) of rat liver at 40000 M.

For assay [3], the target named is T2, Dihydrofolate reductase (Rattus norvegicus). The experiment in a line: Percent inhibition of compound against Dihydrofolate Reductase of rat liver at 27400 M.
For assay [4] the target is unchanged. The experiment in a line: Compound was tested for inhibitory activity against Dihydrofolate reductase of rat liver at 40000 M.
Assay [5] shares this target. The experiment in a line: Compound was tested for inhibitory activity against Dihydrofolate reductase of rat liver at 2000 M.
Assay [6] relates to Escherichia coli. The experiment in a line: Antimicrobial activity against Escherichia coli CN348 in mice in experiment 3. It counts as functional, Mus musculus.
The subject of assay [7] is Mus musculus. The assay can be described thus: Half-life in serum of mice after oral administration of 2 mg dose. It counts as functional, organism-based. In outline:
(§1)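 Single po dose (10 or 2 mg per mouse) to groups of three mice (18–20 g); ~0.2 mL blood drawn from supraorbital plexus at 10–360 min and pooled; serum drug level assayed microbiologically with Bacillus pumilus as test organism. Half-life calculated from curve slopes once compound apparently evenly distributed.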

Assay [8] relates to Staphylococcus aureus. The experiment in a line: Antimicrobial activity against Staphylococcus aureus CN491 in mice in experiment 2. It counts as functional, Mus musculus.
Assay [9] deals with Streptococcus pyogenes. The assay can be described thus: Antimicrobial activity against streptococcus pyogenes CN10 in mice in experiment 1. It counts as functional, Mus musculus.
In assay [10] the test system is Mus musculus. The assay can be described thus: Concentration of compound in serum of mouse 360 min after oral administration of 2 mg dose. The assay is classed as functional, organism-based. In outline:
as §1

For assay [11], the system named is Streptococcus pyogenes. The assay can be described thus: Antimicrobial activity against streptococcus pyogenes CN10 in mice in experiment 3. It counts as functional, Mus musculus.
Assay [12] concerns Mus musculus. The assay can be described thus: Concentration of compound in serum of mouse 90 min after oral administration of 2 mg dose. The assay is classed as functional, organism-based. In outline:
as §1

The subject of assay [13] is Mus musculus. The experiment in a line: Concentration of compound in serum of mouse 10 min after oral administration of 10 mg dose. It counts as functional, organism-based. The essentials: as §1
Assay [14] has as its system Streptococcus pyogenes. The experiment in a line: Antimicrobial activity against streptococcus pyogenes CN10 in mice in experiment 2. The assay is classed as functional, Mus musculus.
Assay [15] deals with Escherichia coli. The assay can be described thus: Antimicrobial activity against Escherichia coli CN348 in mice in experiment 2. It counts as functional, Mus musculus.
Assay [16] concerns Mus musculus. The assay can be described thus: Concentration of compound in serum of mouse 30 min after oral administration of 10 mg dose. The assay is classed as functional, organism-based. In outline: as §1
Assay [17] relates to Klebsiella pneumoniae. The experiment in a line: Antimicrobial activity against Klebsiella pneumoniae CN3632 in mice in experiment 2. It counts as functional, Mus musculus.
In assay [18] the test system is Mus musculus. The assay can be described thus: Concentration of compound in serum of mouse 10 min after oral administration of 2 mg dose. It counts as functional, organism-based. The essentials: as §1
Assay [19] relates to Mus musculus. The experiment in a line: Half-life in serum of mice after oral administration of 10 mg dose. It counts as functional, organism-based. The essentials:
as §1

The subject of assay [20] is Proteus vulgaris. The assay can be described thus: Antimicrobial activity against Proteus vulgaris CN329 in mice in experiment 2. It counts as functional, Mus musculus.
Assay [21] deals with Proteus vulgaris. The assay can be described thus: Antimicrobial activity against Proteus vulgaris CN329 in mice in experiment 1. The assay is classed as functional, Mus musculus.
In assay [22] the test system is Mus musculus. The assay can be described thus: Concentration of compound in serum of mouse 90 min after oral administration of 10 mg dose. It counts as functional, organism-based. In outline:
as §1

Assay [23] concerns Staphylococcus aureus. The experiment in a line: Antimicrobial activity against Staphylococcus aureus CN491 in mice in experiment 1. The assay is classed as functional, Mus musculus.
For assay [24], the system named is Escherichia coli. The experiment in a line: Antimicrobial activity against Escherichia coli CN348 in mice in experiment 1. It counts as functional, Mus musculus.
Assay [25] relates to Mus musculus. The experiment in a line: Concentration of compound in serum of mouse 360 min after oral administration of 10 mg dose. The assay is classed as functional, organism-based. The essentials: as §1
Assay [26] concerns Mus musculus. The experiment in a line: Concentration of compound in serum of mouse 180 min after oral administration of 10 mg dose. The assay is classed as functional, organism-based. In outline: as §1
Assay [27] deals with Klebsiella pneumoniae. The assay can be described thus: Antimicrobial activity against Klebsiella pneumoniae CN3632 in mice in experiment 3. It counts as functional, Mus musculus.
Assay [28] concerns Mus musculus. The assay can be described thus: Concentration of compound in serum of mouse 180 min after oral administration of 2 mg dose. The assay is classed as functional, organism-based. In outline: as §1
Assay [29] deals with Klebsiella pneumoniae. The experiment in a line: Antimicrobial activity against Klebsiella pneumoniae CN3632 in mice in experiment 1. The assay is classed as functional, Mus musculus.
Assay [30] concerns Staphylococcus aureus. The assay can be described thus: Antimicrobial activity against Staphylococcus aureus CN491 in mice in experiment 3. It counts as functional, Mus musculus.
Assay [31] has as its target T1, Dihydrofolate reductase. The experiment in a line: Compound was tested for inhibitory activity against Dihydrofolate Reductase(DHFR) of rat liver. The conditions noted are these: read-out: I50.
The target of assay [32] is T3, Dihydrofolate reductase (Escherichia coli, UniProt P0ABQ4).
T3 sequence (P0ABQ4 whole entry): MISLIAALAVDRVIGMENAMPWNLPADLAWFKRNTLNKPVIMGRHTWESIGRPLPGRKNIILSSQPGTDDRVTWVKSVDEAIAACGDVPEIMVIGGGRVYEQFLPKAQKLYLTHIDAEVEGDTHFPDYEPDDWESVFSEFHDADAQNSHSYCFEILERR
The assay can be described thus: Compound was tested for inhibitory activity against Dihydrofolate reductase of E. coli; Value ranges from 0.5-0.7M. The conditions noted are these: read-out: I50.

Assay [33] deals with T1, Dihydrofolate reductase. The experiment in a line: Compound was tested for inhibitory activity against Dihydrofolate Reductase of rat liver. The conditions noted are these: read-out: I50.
In assay [34] the target is T2, Dihydrofolate reductase (Rattus norvegicus). The assay can be described thus: Compound was tested for inhibitory activity against Dihydrofolate reductase of rat liver at 10000 M.
The target is the same in assay [35]. The experiment in a line: Compound was tested for inhibitory activity against Dihydrofolate reductase of rat liver at 10000. The settings on record: concentration not given here.
Assay [36] concerns Mus musculus. The experiment in a line: Concentration of compound in serum of mouse 30 min after oral administration of 2 mg dose. It counts as functional, organism-based. The essentials: as §1
Assay [37] has as its system Oryctolagus cuniculus. The experiment in a line: Peak serum concentration reached within 1 hr of administration of 5 mg/kg oral dose. The assay is classed as functional, organism-based. The arrangement: dose 5 mg/kg.
Assay [38] has as its target T2, Dihydrofolate reductase (Rattus norvegicus). The experiment in a line: PCompound was tested for inhibitory activity against Dihydrofolate reductase of rat liver at 40000 M.
The target is the same in assay [39]. The assay can be described thus: Compound was tested for inhibitory activity against Dihydrofolate reductase of rat liver at 22400 M.

With `COC(=O)CCCCCOc1c(OC)cc(Cc2cnc(N)nc2N)cc1OC`, in assay [1], the IC50 was determined as 1100 µM.

As for `COc1cc(Cc2cnc(N)nc2N)cc(OC)c1OCCCCCC(=O)O`, the IC50 in assay [1] was determined as 296 µM.

In the case of `COc1cc(Cc2cnc(N)nc2N)cc(OC)c1OC(C)C`, the inhibition (usually how much of the control response was suppressed) in assay [2] turned out to be 9%.

`COc1cc(Cc2cnc(N)nc2N)cc(OC)c1OCC(O)CO` (centres undefined): the inhibition in assay [3] is 32%.

`CCOC(=O)COc1c(OC)cc(Cc2cnc(N)nc2N)cc1OC` came in with an inhibition in [4] of 12%.

`COc1cc(Cc2cnc(N)nc2N)cc(OC)c1OCc1ccc([N+](=O)[O-])cc1` yielded an inhibition in [5] of 23%.

Consider `COc1cc(Cc2cnc(N)nc2N)cc(OC)c1OCCCl`, for which, in assay [1], the IC50 is 600 µM.

Take `CCCCCOc1c(OC)cc(Cc2cnc(N)nc2N)cc1OC`: the IC50 in [1] was found to be 270 µM.

For `C=CCOc1c(OC)cc(Cc2cnc(N)nc2N)cc1OC`, the ED50 was >10 mg mouse-1 in [6]; >10 mg mouse-1 in [8]; 12 mg mouse-1 in [9]; 5.1 mg mouse-1 in assay [11]; 4.3 mg mouse-1 in [14]; 11 mg mouse-1 in assay [15]. Further, the ED50 in assay [17] is reported as 10 mg mouse-1; in assay [20], >10 mg mouse-1; in assay [21], 10 mg mouse-1; in [23], 2.5 mg mouse-1; in assay [24] it was 7.5 mg mouse-1; in [27], >10 mg mouse-1. In addition, the ED50 was determined as 4.6 mg mouse-1 in [29] and 8.1 mg mouse-1 in assay [30]. Further, the results for the T1/2 in [7] and in [19] were 0.35 h and 1.1 h, respectively. Besides, the Concentration in assay [10] was < 0.1 µg/mL; in assay [12], 1 µg/mL; in [13] it was 84 µg/mL; in [16], 59 µg/mL; in assay [18], 18 µg/mL; in assay [22], 51 µg/mL. Besides, the Concentration in assay [25] worked out at 2.8 µg/mL; in [26], 27 µg/mL; in [28], 0.26 µg/mL. Also, the IC50 in assay [31] turned out to be 480 µM.

Regarding `CCOc1c(OC)cc(Cc2cnc(N)nc2N)cc1OC`, the IC50 in assay [32] was determined as 0.0075 µM; in assay [33] it was 620 µM.

In [34], `COc1cc(Cc2cnc(N)nc2N)cc(OC)c1OCCCN` returned an inhibition of 39%.

Molecule `COc1cc(Cc2cnc(N)nc2N)cc(OC)c1OCCCO` gave an inhibition in [35] of 24%.

`COc1cc(Cc2cnc(N)nc2N)cc(OC)c1OCCCCl`: the ED50 in [6] is on record as >10 mg mouse-1; in assay [8], >10 mg mouse-1; in assay [11], 7.2 mg mouse-1; in assay [14], 3.3 mg mouse-1; in [15] it was 9.4 mg mouse-1; in assay [20], >10 mg mouse-1. Further, the ED50 is 8.2 mg mouse-1 in assay [21]; 2.1 mg mouse-1 in assay [23]; 6.2 mg mouse-1 in assay [24]; >10 mg mouse-1 in [27]; 1 mg mouse-1 in assay [29]; 7.1 mg mouse-1 in [30]. The T1/2 in assay [7] amounted to 1.9 h; in assay [19], 2.4 h. Besides, the Concentration is 2.9 µg/mL in [36]; 0.24 µg/mL in [10]; 1.3 µg/mL in assay [12]; 41 µg/mL in assay [13]; 31 µg/mL in assay [16]; 7 µg/mL in assay [18]. Also, the Concentration came to 26 µg/mL in assay [22], 7 µg/mL in assay [25], 15 µg/mL in assay [26] and 0.7 µg/mL in assay [28]. In addition, the IC50 in [1] was 250 µM.

Turning to `COCCOc1c(OC)cc(Cc2cnc(N)nc2N)cc1OC`, the Concentration in assay [37] is 2 µg/mL. In [38], this molecule yielded an inhibition of 16%.

As for `COc1cc(Cc2cnc(N)nc2N)cc(OC)c1OCCN`, the inhibition in assay [4] came out at 38%.

In the case of `CCCCOc1c(OC)cc(Cc2cnc(N)nc2N)cc1OC`, the IC50 in [1] amounted to 580 µM.

With `COc1cc(Cc2cnc(N)nc2N)cc(OC)c1OCCCCN1C(=O)c2ccccc2C1=O`, the IC50 in assay [1] came to 54 µM.

`COc1cc(Cc2cnc(N)nc2N)cc(OC)c1OCC(=O)O` gave an inhibition in [39] of 20%.

These data come from ChEMBL document CHEMBL1121680, “2,4-Diamino-5-benzylpyrimidines and analogues as antibacterial agents. 5. 3',5'-Dimethoxy-4'-substituted-benzyl analogues of trimethoprim” (J Med Chem, 1981).
